This is one part of a sample in which hits are shown more often than they occur.
T cruzi inh: inhibitors of intracellular T. cruzi growth, primary screen, luminescence, NIH3T3 host cells; T. cruzi beta-gal in NIH3T3, 90 h; inhibition, % (no concentration beside the values); 300,000 tested, 1.4% active; AID 1885, 2009;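 active = mean inhibition across valid replicates above about 55%, limit read from the data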;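 also: signal also drops with host cell toxicity which is not excluded here; 0% = plate median of DMSO wells and 100% = zero luminescence signal; higher percent means less beta-gal luminescence so fewer parasites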
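Read-out: Parasite load inhibition, % | Test system: Mouse NIH/3T3 fibroblasts infected with β-gal-expressing T. cruzi Tulahuen C4 | Amount: 5,000 cells/well | Medium: DMEM, 2% fetal bovine serum | Signal: GalScreen β-gal luminescence, detergent lysis, 60 min | Timing: 3 h attach, ≥90 h co-culture | Also added: Tulahuen C4 trypomastigotes, 5000/well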
Hsp70 activator: Hsp70 transcriptional activators, primary screen, cell-based, HeLa, Hsp70 promoter luciferase, luminescence, 10 µM | HeLa Hsp70 promoter luciferase reporter; scaled: vehicle 0, proteasome-inhibitor control 100% | activation, % at 10 µM | 200,000 tested, 0.04% active;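 active = activation above the mean across all tested compounds plus 3 SD, cutoff set per campaign, cut at about 5.5% in these data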;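 also: 100% = MG132 at 30 µM as the positive control and 0% = DMSO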
HSF1 activator: HSF-1 activators, primary screen, NIH3T3-HGL cells, MG132 stress, luminescence, single point; 300,000 tested, 1.7% active; AID 504408, 2011; NIH3T3-HGL HSF-1 luciferase reporter, 8 h; 100% = twice DMSO control signal; activation, % at 9 µM;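 active = mean replicate activation of at least 50% with a set share of replicates each reaching 50%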;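 also: 0% = median of the neutral control wells and 100% = twice that signal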
L major viab: Leishmania major promastigote growth inhibition, primary screen. Leishmania major promastigotes, resazurin fluorescence viability. inhibition, % at 10 µM. 200,000 tested, 9% active; in the data active = inhibition above about 50%;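 also: promastigotes grown with compound for 44 hours at 28 °C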
HSF1 inh: HSF1 inhibitors in luciferase reporter cells, primary screen, cell-based, NIH3T3, luminescence; NIH3T3-HGL HSE-luciferase, MG132-induced, luminescence 8 h; hits give low values; activity change, negative = inhibition, % at 7.5 µM (by protocol); 300,000 tested, 0.77% active;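 active = more than half of replicate wells show activity change below -50%, luminescence cut by over half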;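 also: luciferase reports HSF-1 transcriptional activity via heat shock element; 0% = median of DMSO wells and -100% = zero luminescence signal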
* = called active by the depositor; nt = no result shown.

SMILES	T cruzi inh	Hsp70 activator	HSF1 activator	L major viab	HSF1 inh
CCCCOCCCNS(=O)(=O)c1ccccc1	6	0	-4	0	-9
COc1ccc(NC(=O)CSc2nc3sc(C)cc3c(=O)n2C)c(OC)c1	-19	nt	23	nt	8
O=C(CN1C(=O)c2cccnc2Oc2ccc(Cl)cc21)N1CCCC1	-11	nt	-5	nt	-4
COCC1CCCCN1Cc1cn[nH]c1-c1ccc2cc(OC)ccc2c1 (stereo not given)	70*	0	15	0	8
Cc1ccc(N2CC(NS(=O)(=O)c3cccs3)CC2=O)cc1 (stereo not given)	6	nt	7	nt	-1
CNCCCOc1ccc(C)cc1Br	-6	0	-13	11	-11
Cc1ccc2nc(/C(C#N)=C/c3ccc(-c4ccccc4C(=O)O)o3)[nH]c2c1	10	nt	-18	nt	-1
CC1C(=O)N(c2ccc(S(=O)(=O)N(C)C)cc2)C1(/C=C/c1ccccc1)C(=O)NC1CCCC1 (stereo not given)	28	0	-14	54*	4
CC(C)(C)n1nnnc1C(c1cccnc1)N1CCN(c2ccccc2F)CC1 (stereo not given)	-11	0	-4	5	-5
COc1ccc(OC)c(NC(=O)CC2SC(=Nc3ccccc3)N(CCc3ccccn3)C2=O)c1 (stereo not given)	6	0	5	55*	-2
COc1cc(/C=C2\SC(=S)N(Nc3ccccc3)C2=O)ccc1O	-9	0	31	48	39
COc1ccc(-c2cnnc(N/N=C/c3ccc(O)cc3)n2)cc1	1	0	101*	-1	76
O=C(NCc1ccc(N2CCCC2=O)cc1)Nc1cccc2ccccc12	0	0	11	-5	-1
CCOC(=O)c1c(-c2ccccc2)oc2ccc(OCC(O)CNCCN(C)C)cc12 (stereo not given)	79*	nt	-10	nt	-12
Nc1cccc(CCc2nc3cc4ccccc4cc3[nH]2)c1	-54	0	15	97*	12
CCCCCN(C(=O)CCC(=O)OCC(=O)Nc1ccc(C)cc1F)c1c(N)n(CCCC)c(=O)[nH]c1=O	12	nt	2	nt	1
CNC(=S)N/N=C/C1=CCC2CC1C2(C)C (stereo not given)	28	0	-8	97*	6
O=C(NCc1cccnc1)c1ccc(-c2ccc(Cl)cc2)o1	11	0	1	-4	-10
CC(Oc1ccc(Cl)cc1Cl)C(=O)Nc1ccc(N2CCN(C)CC2)cc1 (stereo not given)	15	0	12	100*	3
O=C(c1ccco1)N1CCN(c2ncnc3scc(-c4ccc(F)cc4)c23)CC1	6	0	0	78*	1
CN(C)CCCOc1ccc(Cl)cc1Br	68*	0	2	62*	1
Cc1ccnc(NC(=O)CCS(=O)(=O)c2ccccc2)c1	-1	nt	19	nt	0
COc1ccc(OCCC(=O)NCC23CC4CC(CC(C4)C2)C3)cc1	-8	0	-1	97*	-6
Cc1ccc(CNC(=O)CN(c2cccc([N+](=O)[O-])c2)S(=O)(=O)c2ccccc2)cc1	18	0	-11	97*	-5
Cc1ccc(NC(=S)N2CCCN(Cc3ccc(F)cc3)C2)c(C)c1	12	0	nt	89*	nt
SMILES	T cruzi inh	Hsp70 activator	HSF1 activator	L major viab	HSF1 inh
CCn1ncc(CN2CCCC(CNC(=O)c3ccc(F)cc3)C2)c1C (stereo not given)	73*	0	-7	-1	-8
C=CC[n+]1c(/C=C2\C=Cc3cc(C)ccc3N2CC)ccc2ccccc21	66*	0	3	100*	-3
Cc1ccc(N=Nc2c(N)nn(-c3ccccc3)c2N)cc1	-27	0	-35	15	-37
CN(Cc1ccccc1)C(=O)Cn1c(=O)c2cccn2c2cccnc21	13	nt	7	nt	-3
CCN1CCc2c(sc(NC(=O)c3ccc4ccccc4c3)c2C(N)=O)C1	62*	nt	-53	nt	-42
O=C(CSc1nnc(SCc2ccc(Cl)cc2)s1)N/N=C/c1c[nH]c2ccccc12	-10	0	31	65*	5
